Laboratory results as given in ChEMBL document CHEMBL3392991, “Structure-based design of bacterial nitric oxide synthase inhibitors” (J Med Chem, 2015).
The source made the active and inactive calls. The rule behind the calls is not given here.

Key:
Bacillus subtilis [1] = assay: Inhibition of NADPH-dependent Bacillus subtilis NOS using bBiDomain and Escherichia coli flavodoxin reductase YumC assessed as nitrite level at 300 uM by Griess reaction; set-up: Activity: scale not given: the % may be the effect or the level left
Procedure, shortened: (§1)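 bBiDomain with the flavodoxin reductase YumC, NADPH-driven, 50 μM H4B included. Inhibitor tested over a range of concentrations. Nitrite measured at a single time point.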

Bacillus subtilis [2] = assay: Inhibition of NADPH-dependent Bacillus subtilis NOS using bBiDomain and Escherichia coli flavodoxin reductase YumC assessed as nitrite level up to 800 uM by Griess reaction; procedure, shortened: as §1
Bacillus subtilis [3] = assay: Antibacterial activity against delta nos Bacillus subtilis assessed as bacterial growth up to 800 uM measured after overnight incubation relative to control; type: functional; settings: in the assay text read “at 500 uM” for “up to 800 uM”
Procedure, shortened: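 WT (ATCC 23857) and Δnos strains grown to OD600 ≈ 1.0, diluted to OD600 0.6 in LB, then mixed with M9 minimal media with or without NOS inhibitor (final 500 μM) and/or acriflavine (final 800 μM). 30 min at 30 °C, serially diluted, plated on LB agar + 0.5% glucose, overnight at 37 °C. CFU counted; percent survival relative to untreated cells.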

Bacillus subtilis [4] = assay: Displacement of imidazole from Bacillus subtilis NOS in presence of 50 uM H4B
Bacillus subtilis [5] = assay: Displacement of imidazole from Bacillus subtilis NOS
Nitric oxide synthase 3 = target: T1, Nitric oxide synthase 3 (Bos taurus, UniProt P29473); assay: Inhibition of bovine eNOS
T1 sequence (P29473 whole entry): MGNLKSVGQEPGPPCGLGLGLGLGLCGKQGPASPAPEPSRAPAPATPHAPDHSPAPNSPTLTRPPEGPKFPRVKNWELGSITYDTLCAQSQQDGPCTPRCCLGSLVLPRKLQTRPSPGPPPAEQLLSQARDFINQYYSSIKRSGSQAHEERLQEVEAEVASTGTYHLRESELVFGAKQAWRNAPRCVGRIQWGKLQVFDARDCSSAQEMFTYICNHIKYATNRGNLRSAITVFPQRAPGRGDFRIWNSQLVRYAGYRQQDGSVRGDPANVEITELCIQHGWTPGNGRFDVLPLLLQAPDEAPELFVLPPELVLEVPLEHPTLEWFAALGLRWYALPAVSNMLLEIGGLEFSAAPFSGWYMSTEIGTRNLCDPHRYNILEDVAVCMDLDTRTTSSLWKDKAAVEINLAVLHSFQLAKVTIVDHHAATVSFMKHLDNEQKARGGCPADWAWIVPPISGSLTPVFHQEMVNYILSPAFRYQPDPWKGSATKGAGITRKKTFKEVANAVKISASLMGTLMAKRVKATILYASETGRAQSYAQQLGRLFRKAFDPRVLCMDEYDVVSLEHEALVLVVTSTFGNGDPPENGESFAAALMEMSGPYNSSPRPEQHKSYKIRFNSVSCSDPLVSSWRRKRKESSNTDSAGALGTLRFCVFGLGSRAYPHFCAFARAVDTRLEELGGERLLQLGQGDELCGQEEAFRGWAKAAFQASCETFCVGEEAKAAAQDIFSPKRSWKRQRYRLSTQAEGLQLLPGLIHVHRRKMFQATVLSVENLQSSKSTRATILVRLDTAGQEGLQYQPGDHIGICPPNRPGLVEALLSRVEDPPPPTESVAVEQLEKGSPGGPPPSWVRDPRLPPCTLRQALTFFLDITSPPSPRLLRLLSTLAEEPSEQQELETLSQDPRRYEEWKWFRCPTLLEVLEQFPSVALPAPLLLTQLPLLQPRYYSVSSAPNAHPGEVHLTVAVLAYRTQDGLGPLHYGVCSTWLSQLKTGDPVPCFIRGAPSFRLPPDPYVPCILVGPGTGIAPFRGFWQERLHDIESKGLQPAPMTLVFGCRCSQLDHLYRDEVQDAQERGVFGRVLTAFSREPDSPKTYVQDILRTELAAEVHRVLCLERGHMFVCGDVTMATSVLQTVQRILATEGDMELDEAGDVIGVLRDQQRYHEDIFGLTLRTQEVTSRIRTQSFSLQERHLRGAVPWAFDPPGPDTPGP

Nitric oxide synthase 1 = Nitric oxide synthase 1 (Rattus norvegicus, UniProt P29476); assay: Inhibition of rat nNOS
[6] = target: T2, Nitric oxide synthase, inducible (Mus musculus, UniProt P29477); assay: Inhibition of mouse iNOS
T2 sequence (P29477 whole entry): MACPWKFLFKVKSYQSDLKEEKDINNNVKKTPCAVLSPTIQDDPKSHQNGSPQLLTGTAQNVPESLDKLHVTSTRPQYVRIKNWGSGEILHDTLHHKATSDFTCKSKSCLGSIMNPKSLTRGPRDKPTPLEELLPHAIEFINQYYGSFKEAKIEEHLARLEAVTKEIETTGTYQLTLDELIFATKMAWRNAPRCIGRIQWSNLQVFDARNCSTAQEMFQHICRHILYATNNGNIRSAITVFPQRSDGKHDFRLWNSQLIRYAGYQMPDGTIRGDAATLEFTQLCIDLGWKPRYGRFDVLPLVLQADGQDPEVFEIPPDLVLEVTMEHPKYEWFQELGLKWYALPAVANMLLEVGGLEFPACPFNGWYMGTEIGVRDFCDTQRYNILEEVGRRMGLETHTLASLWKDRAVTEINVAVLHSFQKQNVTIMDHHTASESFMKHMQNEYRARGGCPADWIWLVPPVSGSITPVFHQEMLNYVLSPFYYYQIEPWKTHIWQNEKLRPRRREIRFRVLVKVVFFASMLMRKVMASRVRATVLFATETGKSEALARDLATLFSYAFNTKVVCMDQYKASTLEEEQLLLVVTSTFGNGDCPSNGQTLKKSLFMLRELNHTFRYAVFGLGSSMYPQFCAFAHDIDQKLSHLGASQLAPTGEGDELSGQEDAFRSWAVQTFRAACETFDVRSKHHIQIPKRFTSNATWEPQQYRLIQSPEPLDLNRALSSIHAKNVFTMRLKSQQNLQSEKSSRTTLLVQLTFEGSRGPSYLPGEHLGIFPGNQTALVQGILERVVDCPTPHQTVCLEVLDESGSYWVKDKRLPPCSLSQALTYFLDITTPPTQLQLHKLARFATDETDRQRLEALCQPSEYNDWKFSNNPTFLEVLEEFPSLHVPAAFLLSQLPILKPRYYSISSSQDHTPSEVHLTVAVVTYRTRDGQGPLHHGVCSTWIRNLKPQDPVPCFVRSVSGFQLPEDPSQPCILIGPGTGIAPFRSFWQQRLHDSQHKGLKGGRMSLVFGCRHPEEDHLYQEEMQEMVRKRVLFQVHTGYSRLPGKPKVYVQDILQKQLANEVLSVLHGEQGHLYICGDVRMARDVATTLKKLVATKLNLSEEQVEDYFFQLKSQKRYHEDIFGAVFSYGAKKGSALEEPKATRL

Chain of Nitric oxide synthase 1 (P29476 whole entry): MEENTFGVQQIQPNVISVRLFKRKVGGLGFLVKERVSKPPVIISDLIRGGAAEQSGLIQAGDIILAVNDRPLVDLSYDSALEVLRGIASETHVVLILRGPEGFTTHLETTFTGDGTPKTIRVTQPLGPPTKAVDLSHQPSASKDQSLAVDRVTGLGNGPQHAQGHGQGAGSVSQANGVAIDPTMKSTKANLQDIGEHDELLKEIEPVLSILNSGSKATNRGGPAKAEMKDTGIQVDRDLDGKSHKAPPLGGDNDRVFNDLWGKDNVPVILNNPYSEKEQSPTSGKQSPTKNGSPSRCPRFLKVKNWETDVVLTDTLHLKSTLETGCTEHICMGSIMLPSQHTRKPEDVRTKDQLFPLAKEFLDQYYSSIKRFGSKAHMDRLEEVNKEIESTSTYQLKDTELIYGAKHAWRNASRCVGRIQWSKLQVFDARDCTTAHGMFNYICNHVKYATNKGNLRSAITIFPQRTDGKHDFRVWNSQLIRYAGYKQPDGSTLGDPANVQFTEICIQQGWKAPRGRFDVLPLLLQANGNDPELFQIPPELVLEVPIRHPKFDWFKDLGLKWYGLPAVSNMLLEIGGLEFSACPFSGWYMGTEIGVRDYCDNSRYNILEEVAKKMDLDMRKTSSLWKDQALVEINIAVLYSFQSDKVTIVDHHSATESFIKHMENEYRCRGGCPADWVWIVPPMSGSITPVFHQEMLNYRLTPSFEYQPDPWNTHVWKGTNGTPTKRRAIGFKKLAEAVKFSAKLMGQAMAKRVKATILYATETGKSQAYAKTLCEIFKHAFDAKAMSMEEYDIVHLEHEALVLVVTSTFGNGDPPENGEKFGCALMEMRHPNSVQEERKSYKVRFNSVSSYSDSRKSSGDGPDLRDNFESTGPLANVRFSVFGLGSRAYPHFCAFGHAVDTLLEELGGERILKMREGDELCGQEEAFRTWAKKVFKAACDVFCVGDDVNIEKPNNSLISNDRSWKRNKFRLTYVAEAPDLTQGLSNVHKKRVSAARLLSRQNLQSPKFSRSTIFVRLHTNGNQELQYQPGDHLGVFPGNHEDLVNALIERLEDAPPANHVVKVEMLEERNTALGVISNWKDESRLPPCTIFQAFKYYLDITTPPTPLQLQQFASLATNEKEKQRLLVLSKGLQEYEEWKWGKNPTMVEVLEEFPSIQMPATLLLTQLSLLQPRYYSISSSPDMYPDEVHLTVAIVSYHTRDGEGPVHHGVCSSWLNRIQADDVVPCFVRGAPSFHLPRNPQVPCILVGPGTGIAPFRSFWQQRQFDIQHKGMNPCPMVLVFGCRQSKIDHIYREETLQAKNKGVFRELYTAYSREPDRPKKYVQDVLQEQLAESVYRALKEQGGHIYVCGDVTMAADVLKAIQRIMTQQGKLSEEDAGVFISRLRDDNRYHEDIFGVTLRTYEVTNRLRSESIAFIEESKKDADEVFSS

SMILES	Activity (Bacillus subtilis [1]) [%]	inhibition (Bacillus subtilis [2])	inhibition (INH) (Bacillus subtilis [3]) [%]	Ks (Bacillus subtilis [4]) [µM]	Ks (Bacillus subtilis [5]) [µM]	Ki (Nitric oxide synthase 3) [µM]	inhibition (Bacillus subtilis [1])	Ki (Nitric oxide synthase 1) [µM]	Ki [6] [µM]
Cc1cc(N)nc(CCc2cc(N)cc(CCc3cc(C)cc(N)n3)c2)c1	49.2	Active	36	1.9	0.91				
CNc1cc(C)cc(CCc2cc(C#N)cc(CCc3cc(C)cc(N)n3)c2)n1		Active		19	12	11.8	Active	0.196	14.4
N=C(Nc1cccc(OCC(O)c2cccc(NC(=N)c3cccs3)c2)c1)c1cccs1 (stereo not given)		Active					Active		
Cc1cc(N)nc(CCc2cc(C#N)cc(NCCc3ccccn3)c2)c1		Active				1.56	Active	1.27	12.8
Cc1cc(N)nc(CCc2cc(CN)cc(CCc3ccc4cc[nH]c4n3)c2)c1		Active		12	10		Active	0.22	7.1
Cc1cc(N)nc(CCc2cc(CCCN)cc(CCc3cc(C)cc(N)n3)c2)c1		Active		19	16		Active		
N=C(NO)NCCC[C@H](N)C(=O)O				1.9	3.2				
Cc1cc(N)nc(CCc2cc(CN)cc(CCc3cc(C)cc(N)n3)c2)c1		Active		47	15		Active		
